19 molecules from ChEMBL document CHEMBL1149888 (Bioorg Med Chem, 2008) can be followed below.

The target in series [1] is Butyrylcholinesterase (Equus caballus, UniProt Q9N1N9). Nature of the series: Inhibition of equine serum BuChE by Ellman's assay. Put shortly:
(§1)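 Ellman photometric assay with electric eel AChE (type VI-S) or equine serum BChE (enzyme solution 2.5 U/mL) in phosphate buffer, pH 8.0. Enzyme and inhibitor stand together for 5 min, then DTNB is added. The reaction starts with acetylthiocholine (AChE) or butyrylthiocholine (BChE), and A412 is read 2.5 min later at 25 °C. At least five concentrations (highest 10^-4 M final) are run in triplicate. Percent activity versus the no-inhibitor reference is plotted against log concentration; each value is the mean of ≥3 independent runs.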

Series [2] in a line: Selectivity ratio of IC50 for electric eel AChE to IC50 for equine serum BuChE.
Series [3] deals with Acetylcholinesterase (Electrophorus electricus, UniProt O42275). Nature of the series: Inhibition of electric eel AChE type 6S by Ellman's assay. A general note: DTNB colorimetry detects thiols as they appear.
Chain of Acetylcholinesterase (O42275 whole entry): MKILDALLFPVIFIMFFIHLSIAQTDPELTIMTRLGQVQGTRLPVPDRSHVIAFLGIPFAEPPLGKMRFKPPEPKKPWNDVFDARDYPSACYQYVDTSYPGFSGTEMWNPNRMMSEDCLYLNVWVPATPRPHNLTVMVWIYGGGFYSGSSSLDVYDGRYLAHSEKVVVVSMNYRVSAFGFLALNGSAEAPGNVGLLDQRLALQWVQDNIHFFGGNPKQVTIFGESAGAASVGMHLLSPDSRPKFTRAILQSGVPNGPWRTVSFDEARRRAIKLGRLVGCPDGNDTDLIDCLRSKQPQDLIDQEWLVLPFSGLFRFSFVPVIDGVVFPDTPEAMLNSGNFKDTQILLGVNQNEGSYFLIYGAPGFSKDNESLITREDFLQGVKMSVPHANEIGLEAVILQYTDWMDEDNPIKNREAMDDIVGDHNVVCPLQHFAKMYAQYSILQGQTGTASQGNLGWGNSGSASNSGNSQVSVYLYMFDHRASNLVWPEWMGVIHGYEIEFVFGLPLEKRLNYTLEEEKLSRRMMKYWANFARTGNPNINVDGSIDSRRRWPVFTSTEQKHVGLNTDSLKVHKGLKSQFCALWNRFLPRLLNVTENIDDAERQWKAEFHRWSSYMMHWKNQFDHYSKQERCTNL
Series [4] has as its target Acetylcholinesterase (Electrophorus electricus) (UniProt O42275). Nature of the series: Inhibition of electric eel AChE at 10 uM by Ellman's assay. The gist of the method: as §1
A short description of series [5]: Cytotoxicity against mouse brain N11 cells from by MTT assay. The class given is cell-based. Put shortly:
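N11 microglia (embryonic mouse brain, retrovirus-immortalized) were kept in DMEM with 10% heat-inactivated FCS and 2 mM glutamine. Cells were seeded at 5×10³/well and grown 24 h, then exposed 24 h to compound or solvent in phenol-red-free medium with 1% FCS.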
For orientation: Tetrazolium assays rely on reduction of a dye to a coloured formazan, in cell work by metabolically active cells.

Series [6] is described as follows: Antioxidant scavenging activity against AAPH-induced peroxyl radical assessed as trolox equivalent per uM of compound by ORAC-fluorescein assay. The class given is physicochemical. The gist of the method:
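Peroxyl radicals generated by AAPH (12 mM final) at 37 °C in 75 mM phosphate buffer pH 7.4. Sample (0.5–10 µM) was preincubated 15 min with fluorescein (300 nM final), then AAPH added. Fluorescence (ex 485/em 535 nm) read every 60 s for 90 min. Net AUC vs blank was calibrated against Trolox (1–8 µM final). Each run fourfold, at least four independent runs.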

Chain of Butyrylcholinesterase (Q9N1N9 whole entry): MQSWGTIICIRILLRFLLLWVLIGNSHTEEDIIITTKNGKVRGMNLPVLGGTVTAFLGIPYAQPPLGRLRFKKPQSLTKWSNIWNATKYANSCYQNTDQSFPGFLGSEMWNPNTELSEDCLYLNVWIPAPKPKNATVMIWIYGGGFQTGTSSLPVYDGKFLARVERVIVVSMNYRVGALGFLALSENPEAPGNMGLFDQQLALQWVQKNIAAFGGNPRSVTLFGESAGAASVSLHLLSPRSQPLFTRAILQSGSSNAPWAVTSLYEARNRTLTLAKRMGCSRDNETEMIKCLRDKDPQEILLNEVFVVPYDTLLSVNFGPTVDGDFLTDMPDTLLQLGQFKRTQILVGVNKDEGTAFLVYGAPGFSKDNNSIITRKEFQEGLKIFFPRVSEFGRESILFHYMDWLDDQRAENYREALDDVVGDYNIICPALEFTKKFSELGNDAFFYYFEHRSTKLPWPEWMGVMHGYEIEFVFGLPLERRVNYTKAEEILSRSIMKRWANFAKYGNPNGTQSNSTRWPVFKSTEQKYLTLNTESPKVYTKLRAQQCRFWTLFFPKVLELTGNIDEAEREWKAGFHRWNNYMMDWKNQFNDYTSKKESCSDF
Chain of Acetylcholinesterase (Electrophorus electricus) (O42275 24-633 limits assumed): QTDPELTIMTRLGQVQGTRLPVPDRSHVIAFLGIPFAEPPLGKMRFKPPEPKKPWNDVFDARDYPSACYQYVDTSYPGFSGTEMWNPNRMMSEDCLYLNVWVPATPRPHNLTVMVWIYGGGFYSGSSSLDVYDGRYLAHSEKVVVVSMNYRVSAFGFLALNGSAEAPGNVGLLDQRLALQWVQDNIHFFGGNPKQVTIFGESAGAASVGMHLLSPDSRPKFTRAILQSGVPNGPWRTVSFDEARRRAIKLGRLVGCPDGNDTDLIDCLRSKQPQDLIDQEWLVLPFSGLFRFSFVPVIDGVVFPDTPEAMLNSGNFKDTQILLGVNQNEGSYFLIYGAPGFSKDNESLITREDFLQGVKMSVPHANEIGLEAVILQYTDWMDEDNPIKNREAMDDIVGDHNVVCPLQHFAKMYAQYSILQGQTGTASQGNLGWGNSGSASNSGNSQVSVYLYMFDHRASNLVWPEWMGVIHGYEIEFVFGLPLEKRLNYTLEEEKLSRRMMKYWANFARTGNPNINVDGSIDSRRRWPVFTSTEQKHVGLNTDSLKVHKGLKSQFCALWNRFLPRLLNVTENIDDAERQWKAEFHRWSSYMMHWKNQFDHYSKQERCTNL

What is called IC50 is the concentration that gives 50% inhibition. A low value points to greater potency in that assay. As to `NCCCCC/N=c1/c2ccc(Cl)cc2nc2n1CCC2`, the half-inhibitory concentration (IC50) in series [1] turned out to be 190 nM; in series [3], 170 nM. Besides, the Ratio IC50 in series [2] came out at 0.9.
By inhibition is commonly meant the change of the read-out against control, counted positive when it falls. High values mean a response far below the control, low ones a response near the control. Consider `O=C(CCCCC1CCSS1)NCCCCCCCC/N=c1/c2ccccc2nc2n1CCCCCC2` (stereo unspecified), for which the inhibition in series [4] was less than 10%. Further, the results for the IC50 in series [1] and in series [5] were 23 nM and 6540 nM, respectively. For the same molecule, the Ratio IC50 in series [2] was greater than 5000. For the same molecule, the Activity in series [6] is on record as 0.4.
On to `O=C(CCCCC1CCSS1)NCCCC/N=c1/c2ccc(Cl)cc2nc2n1CCC2` (stereo unspecified), for which the half-maximal inhibitory concentration (IC50) in series [1] came out at 170 nM; in series [3], 4580 nM. Besides, the Ratio IC50 in series [2] amounted to 27.1.
Taken in the same sequence, the figures for `NCCCC/N=c1/c2ccc(Cl)cc2nc2n1CCC2` were 720 nM, 480 nM and 0.7.
On to `Clc1ccc2/c(=N/CCCCCCCC/N=c3/c4ccc(Cl)cc4nc4n3CCC4)n3c(nc2c1)CCC3`, for which the IC50 was found to be 45 nM in series [1] and 50 nM in series [3].
Consider `O=C(CCCCC1CCSS1)NCCC/N=c1/c2ccc(Cl)cc2nc2n1CCC2` (stereo unspecified), for which the IC50 in series [1] came out at 2580 nM; in series [5], 7510 nM; in series [3] it was 2840 nM. For the same molecule, the Ratio IC50 in series [2] amounted to 1.1. Also, the Activity in series [6] is listed as 0.8.
Turning to `NCCCCCCC/N=c1/c2ccc(Cl)cc2nc2n1CCC2`, the IC50 in series [1] was 710 nM; in series [3], 4060 nM. In addition, the Ratio IC50 in series [2] was found to be 5.7.
For `O=C(CCCCC1CCSS1)NCCCCCCC/N=c1/c2ccc(Cl)cc2nc2n1CCC2` (stereo unspecified), the IC50 in series [1] is 14 nM; in series [3], 1940 nM. In addition, in series [2], the Ratio IC50 was 134.
`CCCC/N=c1/c2ccc(Cl)cc2nc2n1CCC2`: the Ratio IC50 in series [2] was determined as 1.7.
`O=C(CCCCC1CCSS1)NCCCCCCCC/N=c1/c2ccc(Cl)cc2nc2n1CCC2` (stereo unspecified): the IC50 is 5.7 nM in series [1], 10200 nM in series [5] and 468 nM in series [3]. Further, the Ratio IC50 in series [2] came out at 82. In series [6], the Activity is 0.5.
For the molecule `NCCC/N=c1/c2ccc(Cl)cc2nc2n1CCC2`, the concentration for half-maximal inhibition (IC50) in series [1] was determined as 10200 nM; in series [3], 19000 nM. Moreover, in series [2], the Ratio IC50 stood at 1.9.
Taken in the same sequence, the figures for `O=C(CCCCC1CCSS1)NCCCCC/N=c1/c2ccc(Cl)cc2nc2n1CCC2` (stereo unspecified) were 53 nM, 4380 nM and 83.
In the case of `NCCCCCC/N=c1/c2ccc(Cl)cc2nc2n1CCC2`, the concentration for half-maximal inhibition (IC50) was 380 nM in series [1], 6010 nM in series [5] and 1490 nM in series [3]. Also, the Ratio IC50 in series [2] turned out to be 3.9. Moreover, the Activity in series [6] came to 0.2.
On to `N=c1c2ccccc2nc2n1CCC2`, for which the Ratio IC50 in series [2] came to 1.8.
Turning to `O=C(O)CCCCC1CCSS1` (stereo not drawn) [LIPOIC ACID, ALPHA], the Activity in series [6] is reported as 0.6.
Take `NCCCCCCCC/N=c1/c2ccccc2nc2n1CCCCCC2`: the IC50 in series [1] was 46 nM; in series [5], 3740 nM; in series [3], 3400 nM. Also, the Ratio IC50 in series [2] amounted to 73.9. In addition, the Activity in series [6] worked out at 0.1.
Taken in the same sequence, the figures for `NCCCCCCCC/N=c1/c2ccc(Cl)cc2nc2n1CCC2` were 12 nM, 6270 nM, 130 nM, 10.7 and 0.1.
Take `O=C(CCCCC1CCSS1)NCCCCCC/N=c1/c2ccc(Cl)cc2nc2n1CCC2` (stereo unspecified): the IC50 came to 26 nM in series [1] and 740 nM in series [3]. In addition, the Ratio IC50 in series [2] turned out to be 28.8.
With `c1ccc(C/N=c2/c3ccccc3nc3n2CCCCCCC3)cc1`, the half-inhibitory concentration (IC50) was 1100 nM in series [1] and greater than 500000 nM in series [3].
